Test [1] addresses DNA (cytosine-5)-methyltransferase 3A (Homo sapiens) (UniProt Q9Y6K1). The experiment in a line: Inhibition of DNMT3A (unknown origin) at 500 uM.
The species entered for a further test is Mus musculus. Description: Inhibition of TET in mouse HT22 cells assessed as reduction in global DNA 5-hmc level at 10 uM after 24 hrs by spectrophotometric method. Type of test: cell-based. The gist of the method:
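HT-22 immortalized mouse hippocampal neurons dosed at 10 μM in 1% DMSO for 24 h, then lysed; DNA extracted and 5hmC detected with a 5hmC-specific antibody, colorimetric read-out giving percent 5hmC of all cytosine species. Vehicle control; N = 6 biological replicates per group, mean ± SEM, one-way ANOVA.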

In test [2] the target is Methylcytosine dioxygenase TET1 (Homo sapiens) (UniProt Q8NFU7). Description: Inhibition of recombinant human N-terminal FLAG-tagged TET1 (1418 to 2136 residues) expressed in baculovirus infected sf9 cells assessed as reduction in oxidation of methylated dsDNA at 100 uM after 2 hrs by chemiluminescence assay relative to control. In a few lines: (§1)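 ELISA of oxidation of methylated double-stranded DNA by recombinant human TET1 or TET2, inhibitor tested at 100 μM. N = 3, mean ± SEM; two-way ANOVA.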
Chain of Methylcytosine dioxygenase TET1 (Homo sapiens) (Q8NFU7 whole entry, the tested form may be a part): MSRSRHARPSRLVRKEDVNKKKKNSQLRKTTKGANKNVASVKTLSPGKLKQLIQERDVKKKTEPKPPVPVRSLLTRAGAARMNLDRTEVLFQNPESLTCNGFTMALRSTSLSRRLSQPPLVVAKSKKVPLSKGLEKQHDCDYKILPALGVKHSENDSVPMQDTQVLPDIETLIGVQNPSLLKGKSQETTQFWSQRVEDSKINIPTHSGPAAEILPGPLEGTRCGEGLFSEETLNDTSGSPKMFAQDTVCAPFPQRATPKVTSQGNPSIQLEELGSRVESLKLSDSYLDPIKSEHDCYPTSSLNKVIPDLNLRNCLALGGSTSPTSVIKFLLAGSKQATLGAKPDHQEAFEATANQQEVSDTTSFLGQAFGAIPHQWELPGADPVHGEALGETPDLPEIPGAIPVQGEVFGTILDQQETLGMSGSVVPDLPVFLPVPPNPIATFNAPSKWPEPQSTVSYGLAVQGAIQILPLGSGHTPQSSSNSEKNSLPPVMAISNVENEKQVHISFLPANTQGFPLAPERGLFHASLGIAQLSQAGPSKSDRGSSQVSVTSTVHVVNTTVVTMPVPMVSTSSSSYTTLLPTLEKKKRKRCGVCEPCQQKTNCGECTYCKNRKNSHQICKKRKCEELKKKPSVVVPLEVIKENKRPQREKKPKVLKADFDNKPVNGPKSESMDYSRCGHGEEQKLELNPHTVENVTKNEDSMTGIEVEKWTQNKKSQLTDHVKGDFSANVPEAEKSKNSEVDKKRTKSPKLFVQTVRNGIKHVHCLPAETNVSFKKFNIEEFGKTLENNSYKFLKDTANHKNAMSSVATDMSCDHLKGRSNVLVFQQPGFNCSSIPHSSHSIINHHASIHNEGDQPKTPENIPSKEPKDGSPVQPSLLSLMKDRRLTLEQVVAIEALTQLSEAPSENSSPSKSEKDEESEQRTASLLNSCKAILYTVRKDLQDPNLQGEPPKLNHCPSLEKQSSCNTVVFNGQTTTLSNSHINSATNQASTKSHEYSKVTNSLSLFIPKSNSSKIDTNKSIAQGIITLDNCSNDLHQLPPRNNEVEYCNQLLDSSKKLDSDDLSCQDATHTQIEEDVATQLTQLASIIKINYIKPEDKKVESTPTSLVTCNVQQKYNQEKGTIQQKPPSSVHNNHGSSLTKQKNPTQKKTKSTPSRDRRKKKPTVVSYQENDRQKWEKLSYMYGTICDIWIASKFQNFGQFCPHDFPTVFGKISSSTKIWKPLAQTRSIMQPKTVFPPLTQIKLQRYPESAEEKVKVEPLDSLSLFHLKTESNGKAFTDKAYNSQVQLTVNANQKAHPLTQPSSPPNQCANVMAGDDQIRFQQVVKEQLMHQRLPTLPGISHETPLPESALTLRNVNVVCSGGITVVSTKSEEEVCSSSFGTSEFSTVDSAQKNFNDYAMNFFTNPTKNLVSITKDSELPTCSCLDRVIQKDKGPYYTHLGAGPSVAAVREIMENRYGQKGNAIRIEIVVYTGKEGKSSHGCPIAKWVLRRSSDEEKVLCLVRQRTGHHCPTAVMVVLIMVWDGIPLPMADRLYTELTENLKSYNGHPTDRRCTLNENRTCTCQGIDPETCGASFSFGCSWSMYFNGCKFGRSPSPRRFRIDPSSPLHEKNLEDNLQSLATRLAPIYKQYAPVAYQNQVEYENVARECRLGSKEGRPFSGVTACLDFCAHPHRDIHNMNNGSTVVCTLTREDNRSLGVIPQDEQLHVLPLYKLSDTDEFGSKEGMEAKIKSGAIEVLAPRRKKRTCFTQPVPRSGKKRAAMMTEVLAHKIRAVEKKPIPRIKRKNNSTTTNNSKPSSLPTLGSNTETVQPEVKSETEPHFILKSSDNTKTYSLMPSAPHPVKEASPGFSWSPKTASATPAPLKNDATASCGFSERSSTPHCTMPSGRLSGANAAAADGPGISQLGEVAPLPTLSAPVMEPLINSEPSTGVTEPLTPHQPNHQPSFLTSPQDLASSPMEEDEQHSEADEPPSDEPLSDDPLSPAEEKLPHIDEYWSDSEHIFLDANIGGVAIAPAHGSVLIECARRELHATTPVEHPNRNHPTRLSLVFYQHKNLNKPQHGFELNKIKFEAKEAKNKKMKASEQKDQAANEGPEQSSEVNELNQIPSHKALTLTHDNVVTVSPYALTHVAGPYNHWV

Test [3] has as its target Methylcytosine dioxygenase TET2 (Homo sapiens) (UniProt Q6N021). Description: Inhibition of recombinant human C-terminal His/N-terminal FLAG-tagged TET2 (1129 to 2002 residues) expressed in baculovirus infected sf9 cells assessed as reduction in oxidation of methylated dsDNA at 100 uM after 2 hrs by chemiluminescence assay relative to control. In a few lines:
as §1

Active and inactive are the calls of the source. The rule behind the calls is not given here.

Chain of DNA (cytosine-5)-methyltransferase 3A (Homo sapiens) (Q9Y6K1 whole entry, looked up): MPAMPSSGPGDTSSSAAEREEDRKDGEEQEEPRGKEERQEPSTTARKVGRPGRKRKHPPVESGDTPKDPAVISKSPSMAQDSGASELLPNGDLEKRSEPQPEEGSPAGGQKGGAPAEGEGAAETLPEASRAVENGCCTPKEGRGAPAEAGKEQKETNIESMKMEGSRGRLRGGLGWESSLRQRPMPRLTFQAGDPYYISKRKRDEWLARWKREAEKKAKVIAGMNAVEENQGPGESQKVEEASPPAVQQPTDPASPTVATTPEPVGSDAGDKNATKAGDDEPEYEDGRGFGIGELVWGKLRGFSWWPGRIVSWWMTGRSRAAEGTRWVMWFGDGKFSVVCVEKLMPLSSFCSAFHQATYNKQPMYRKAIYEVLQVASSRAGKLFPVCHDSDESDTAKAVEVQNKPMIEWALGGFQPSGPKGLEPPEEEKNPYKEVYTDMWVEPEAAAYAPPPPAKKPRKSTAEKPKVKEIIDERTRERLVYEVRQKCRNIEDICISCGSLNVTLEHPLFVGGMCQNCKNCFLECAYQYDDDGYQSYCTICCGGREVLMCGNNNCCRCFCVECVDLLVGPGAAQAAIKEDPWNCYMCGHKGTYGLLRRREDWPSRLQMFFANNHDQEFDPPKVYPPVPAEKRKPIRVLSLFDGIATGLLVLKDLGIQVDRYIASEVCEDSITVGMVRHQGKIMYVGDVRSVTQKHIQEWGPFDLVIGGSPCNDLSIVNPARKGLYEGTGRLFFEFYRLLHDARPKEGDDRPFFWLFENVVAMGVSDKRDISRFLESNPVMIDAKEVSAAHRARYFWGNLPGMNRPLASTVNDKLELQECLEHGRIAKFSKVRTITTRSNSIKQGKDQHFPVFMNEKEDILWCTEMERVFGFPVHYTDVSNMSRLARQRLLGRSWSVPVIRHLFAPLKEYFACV

By inhibition is commonly meant how much of the control response was suppressed. With `Nc1nc(=O)n(-c2cccc(-c3ccccc3)c2)cc1Cl`, the inhibition entry in test [1] was “inactive”. Also, the inhibition entry (in the test filed under Mus musculus; in test [2]) was “Active” each time.

`Nc1nc(=O)n(-c2ccccc2)cc1C(F)(F)F`: the inhibition result in test [3] and in test [2] was “inactive” each time.

For the compound `Nc1nc(=O)n(-c2ccccc2-c2ccccc2)cc1Cl`, the inhibition result in test [3] and in test [2] was “inactive” in each case.

For the compound `Nc1ccn(-c2ccccc2)c(=O)n1`, the inhibition result in test [3] and in test [2] was “inactive” each time.

`Nc1nc(=O)n(-c2ccccc2)cc1Cl`: the inhibition in test [3] is 43%; in test [2] it was 57%. Moreover, in the test listed under Mus musculus, the inhibition result was “inactive”.

In the case of `Nc1nc(=O)n(-c2ccc(-c3ccccc3)cc2)cc1Cl`, the inhibition entry in test [3] and in test [2] was “inactive” in each case.

The values are drawn from ChEMBL document CHEMBL4330181, “Cytosine-Based TET Enzyme Inhibitors” (ACS Med Chem Lett, 2019).
